# Measurements reported in ChEMBL document CHEMBL4017487, “Design and Synthesis of γ- and δ-Lactam M1 Positive Allosteric Modulators (PAMs): Convulsion and Cholinergic Toxicity of an M1-Selective PAM with Weak Agonist Activity” (J Med Chem, 2017).
# Tests used:
# [1] = target: T1, Muscarinic acetylcholine receptor M1 (Homo sapiens, UniProt P11229); experiment: Positive allosteric modulation of human muscarinic acetylcholine receptor M1 expressed in CHO cells assessed as increase in acetylcholine-induced calcium mobilization preincubated for 10 mins followed by acetylcholine addition by Fluo-8-AM dye based FLIPR assay; type: ADME, cell-based
# T1 sequence (P11229 whole entry): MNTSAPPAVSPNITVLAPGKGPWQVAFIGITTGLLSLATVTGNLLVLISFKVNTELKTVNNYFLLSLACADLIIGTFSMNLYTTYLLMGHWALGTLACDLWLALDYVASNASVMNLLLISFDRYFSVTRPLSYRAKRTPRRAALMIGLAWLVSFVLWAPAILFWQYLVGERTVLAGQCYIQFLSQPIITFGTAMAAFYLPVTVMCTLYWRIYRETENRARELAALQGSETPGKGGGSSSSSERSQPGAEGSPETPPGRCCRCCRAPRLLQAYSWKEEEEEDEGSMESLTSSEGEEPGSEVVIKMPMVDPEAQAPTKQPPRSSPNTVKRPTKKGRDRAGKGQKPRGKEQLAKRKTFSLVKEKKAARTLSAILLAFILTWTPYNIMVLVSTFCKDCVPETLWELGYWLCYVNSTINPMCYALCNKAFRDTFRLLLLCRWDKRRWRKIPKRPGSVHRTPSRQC
# Summary of the method: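 M1 potentiation (PAM) format: calcium mobilization read on a FLIPR plate reader with an EC20 concentration of ACh present. EC50 is the geometric mean of at least three experiments.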
# [2] = Intrinsic clearance in human liver microsomes; type: ADME, microsome; conditions: read-out: CLH
# MDR1 = experiment: Efflux ratio of permeability from basolateral to apical side over apical to basolateral side in MDCK1 cells expressing MDR1; type: ADME, cell-based, Canis lupus familiaris; conditions: dog, MDCK-MDR1
# Summary of the method: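 MDCKI-MDR1 cells (MDCK epithelial line transfected with MDR1/P-gp; from the NIH). Permeability measured as a rate in 10−6 cm/s in both directions; value is the BA/AB ratio.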
# Rattus norvegicus [3] = experiment: Toxicity in rat assessed as unbound Cmax in brain required to show convulsions at 45 mg/kg, po administered as single dose; type: organism-based; conditions: in vivo
# Rattus norvegicus [4] = experiment: Toxicity in rat assessed as unbound Cmax in plasma required to show convulsions at 45 mg/kg, po administered as single dose; type: organism-based; conditions: in vivo
# [5] = Ratio of unbound AUC in rat brain to plasma at 45 mg/kg, po administered as single dose; type: ADME, organism-based
# Summary of the method: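 Rats, 3 per sex, received a single oral 45 mg/kg dose as a nanosuspension in 1.25% w/v hydroxypropyl cellulose SL with 0.05% docusate sodium in purified water. The brain/plasma ratio is the AUC ratio of unbound drug in brain to unbound drug in plasma. It was used to estimate unbound brain levels from measured unbound plasma Cmax.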
# [6] = target: T1, Muscarinic acetylcholine receptor M1; experiment: Displacement of [3H]PT-1284 human muscarinic acetylcholine receptor M1 expressed in CHO cell membranes after 90 mins scintillation counting method
# [7] = (§1) Ratio of unbound Cmax in rat brain assessed as convulsions at 45 mg/kg, po administered as single dose to unbound brain concentration for agonist activity at muscarinic acetylcholine receptor M1 in C57BL/6 mouse assessed as required to show 2 fold increase in IP1 accumulation in striatum at 1 to 10 mg/kg, sc; type: organism-based
# [8] = target: T1, Muscarinic acetylcholine receptor M1; experiment: Agonist activity at human muscarinic acetylcholine receptor M1 expressed in CHO cells assessed as increase in calcium mobilization at 13 uM incubated for 10 mins by Fluo-8-AM dye based FLIPR assay relative to control; type: cell-based; conditions: read-out: %max
# [9] = target: T1, Muscarinic acetylcholine receptor M1; experiment: Agonist activity at human muscarinic acetylcholine receptor M1 expressed in CHO cells assessed as increase in calcium mobilization incubated for 10 mins by Fluo-8-AM dye based FLIPR assay; type: cell-based
# Summary of the method: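 M1 FLIPR calcium mobilization run in agonist mode (compound added without the EC20 ACh used in PAM mode). Top concentration 10 μM. EC50 values are geometric means of at least three experiments.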
# Mus musculus = experiment: In vivo agonist activity at muscarinic acetylcholine receptor M1 in C57BL/6 mouse assessed as unbound brain concentration required to show 2 fold increase in IP1 accumulation in striatum at 1 to 10 mg/kg, sc measured after 2 hrs; type: organism-based
# Summary of the method: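 Cb,u giving a 2-fold rise in striatal IP1 in C57BL/6 mice, estimated by interpolation of individual-mouse IP1 versus free brain exposure data.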
# Canis familiaris [10] = experiment: Toxicity in dog assessed as unbound Cmax in plasma required to show convulsions at 15 mg/kg, po administered as single dose using spray dried dispersion formulation; type: organism-based, Canis lupus familiaris; conditions: in vivo
# Canis familiaris [11] = experiment: Toxicity in dog assessed as unbound Cmax in brain required to show convulsions at 15 mg/kg, po administered as single dose using spray dried dispersion formulation; type: organism-based, Canis lupus familiaris; conditions: in vivo
# [12] = as §1, with “in dog” for “in rat”, “at 15” for “at 45”; type: organism-based
# Cytochrome P450 3A4 = Cytochrome P450 3A4 (Homo sapiens, UniProt P08684); experiment: Time dependent inhibition of CYP3A4 (unknown origin) by high throughput assay relative to 2-((3R,4S)-3-Hydroxytetrahydro-2H-pyran-4-yl)-5-methyl-6-(4-(oxazol-4-yl)benzyl)isoindolin-1-one; type: ADME
# Sequence of Cytochrome P450 3A4 (P08684 whole entry): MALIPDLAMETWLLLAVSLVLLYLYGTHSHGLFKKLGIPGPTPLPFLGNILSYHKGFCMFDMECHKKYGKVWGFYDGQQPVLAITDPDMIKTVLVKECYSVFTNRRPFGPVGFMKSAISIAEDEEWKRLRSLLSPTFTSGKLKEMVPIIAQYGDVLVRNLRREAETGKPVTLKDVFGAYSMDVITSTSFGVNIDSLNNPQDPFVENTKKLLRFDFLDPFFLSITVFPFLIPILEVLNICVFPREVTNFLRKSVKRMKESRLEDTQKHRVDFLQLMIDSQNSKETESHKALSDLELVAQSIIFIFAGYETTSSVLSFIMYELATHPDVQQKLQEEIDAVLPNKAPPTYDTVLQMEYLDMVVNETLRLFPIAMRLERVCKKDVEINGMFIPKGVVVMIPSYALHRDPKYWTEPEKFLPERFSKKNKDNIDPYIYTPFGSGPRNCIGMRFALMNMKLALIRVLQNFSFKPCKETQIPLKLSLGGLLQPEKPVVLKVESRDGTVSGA
EC50 [1] [µM],CLint scaled [2] [L/h/kg],efflux ratio (MDR1),SMILES,further results
0.007,1.5,12,Cc1cc2c(cc1Cc1ccc(-c3cscn3)cc1)C(=O)N([C@H]1CCOC[C@@H]1O)CC2,–
0.063,–,–,Cc1ccc(Cc2cc3c(=O)n([C@H]4CCCC[C@@H]4O)cnc3c3ccccc23)cn1 [MK-7622],fCmax (Rattus norvegicus [3]): 130 nM; fCmax (Rattus norvegicus [4]): 550 nM; Kp uu [5]: 0.24; Ki [6]: 0.008 µM; selectivity ratio [7]: 33; Emax at 13 µM [8]: 62%; EC50 [9]: > 2 µM; Drug uptake(free) (Mus musculus): 4 nM
0.068,< 0.48,53,Cc1cc2c(cc1Cc1ccc(-n3ccnc3)cc1)C(=O)N([C@H]1CCOC[C@@H]1O)C2,–
–,–,–,Cn1ccc(-c2ccc(Cn3cc(C(=O)N[C@H]4CCOC[C@@H]4O)c4ncccc43)cc2)n1,Drug uptake(free) (Mus musculus): 32 nM
–,–,–,Cc1cnc(C(=O)N[C@H]2CCOC[C@@H]2O)cc1Cc1ccc(-c2cscn2)cc1,Ki [6]: 0.019 µM; selectivity ratio [7]: > 29; fCmax (Canis familiaris [10]): 950 nM; fCmax (Canis familiaris [11]): 290 nM; Emax at 13 µM [8]: 34%; EC50 [9]: > 4 µM; Drug uptake(free) (Mus musculus): 14 nM; selectivity ratio [12]: 20
0.036,< 0.48,18,Cc1cc2c(cc1Cc1ccc(-n3cccn3)cc1)C(=O)N([C@H]1CCOC[C@@H]1O)C2,–
0.027,0.9,7.6,Cc1cc2c(cc1Cc1ccc(-c3cnn(C)c3)cc1)C(=O)N([C@H]1CCOC[C@@H]1O)C2,–
0.018,0.9,11,Cc1cc2c(cc1Cc1ccc(-n3cccn3)cc1)C(=O)N([C@H]1CCOC[C@@H]1O)CC2,–
0.026,0.78,2.7,Cc1cc2c(cc1Cc1ccc(-c3cocn3)cc1)C(=O)N([C@H]1CCOC[C@@H]1O)CC2,fold change (FC) (Cytochrome P450 3A4): 6
0.024,0.6,11,Cc1cc2c(cc1Cc1ccc(-c3cscn3)cc1)C(=O)N([C@H]1CCOC[C@@H]1O)C2,–
0.05,0.78,11,Cc1nc(-c2ccc(Cc3cc4c(cc3C)CN([C@H]3CCOC[C@@H]3O)C4=O)cc2)co1,–
0.023,1.26,14,Cc1nc(-c2ccc(Cc3cc4c(cc3C)CCN([C@H]3CCOC[C@@H]3O)C4=O)cc2)co1,–
0.045,1.8,63,Cc1cn(-c2ccc(Cc3cc4c(cc3C)CN([C@H]3CCOC[C@@H]3O)C4=O)cc2)cn1,–
